{"data": "Experimental data of several laboratories", "read-out": "thermal stability", "method": "DSF", "SIRT2": "NAD-dependent protein deacetylase sirtuin-2 (SIRT2, Homo sapiens, UniProt Q8IXJ6)", "DCLK1": "Serine/threonine-protein kinase DCLK1 (DCLK1, Homo sapiens, UniProt O15075)", "lecA": "PA-I galactophilic lectin (lecA, Pseudomonas aeruginosa, UniProt Q05097)", "GAK": "Cyclin-G-associated kinase (GAK, Homo sapiens, UniProt O14976)"}
{"SMILES": "Cc1ccc(Cn2cc(COc3cccc(Cc4cnc(NC(=O)CSc5nc(C)cc(C)n5)s4)c3)nn2)cc1", "target": "SIRT2", "concentration": "25 µM", "ΔTm": "5.35 °C"}
{"SMILES": "Cn1c2c(c3ccc(Cl)c(Cl)c31)C(C#N)C(C)(C)NC2=O (centres unmarked)", "target": "DCLK1", "concentration": "10 µM", "ΔTm": "0.4 °C"}
{"SMILES": "COCCn1cc(COc2cccc(Cc3cnc(NC(=O)CSc4nc(-c5ccccc5)cc(-c5ccccc5)n4)s3)c2)nn1", "target": "SIRT2", "concentration": "25 µM", "ΔTm": "1.4 °C"}
{"SMILES": "Cn1c2c(c3ccc(Cl)c(Cl)c31)C(C#N)C1(CCCC1)NC2=O (centres unmarked)", "target": "DCLK1", "concentration": "10 µM", "ΔTm": "0 °C"}
{"SMILES": "O=C(c1ccccc1)c1ccc(O)c(O)c1", "target": "lecA", "concentration": "4 mM", "ΔTm": "0.4 °C"}
{"SMILES": "FC(F)(F)c1ccc2nccc(Nc3cccc(I)c3)c2c1", "target": "GAK", "concentration": "10 µM", "ΔTm": "2.6 °C"}
{"SMILES": "Cc1ccc(O)c(O)c1", "target": "lecA", "concentration": "4 mM", "ΔTm": "-11 °C"}
{"SMILES": "COc1ccc2nccc(Nc3cc(OC)c(OC)c(OC)c3)c2c1", "target": "GAK", "concentration": "10 µM", "ΔTm": "6 °C"}
